According to ChEMBL document CHEMBL4371014, “Novel Allosteric Ligands of γ-Aminobutyric Acid Transporter 1 (GAT1) by MS Based Screening of Pseudostatic Hydrazone Libraries” (J Med Chem, 2018):
Active and inactive are the calls of the source. The rule behind the calls is not given here.

Columns and labels:
[1] = biological target: Sodium- and chloride-dependent GABA transporter 1 (Homo sapiens) (UniProt P30531); test: Inhibition of human GAT1 expressed in HEK293 cells assessed as reduction in [3H]GABA uptake preincubated for 25 mins followed by [3H]GABA addition and measured after 4 mins by liquid scintillation counting method; assay type: cell-based
[2] = biological target: Sodium- and chloride-dependent GABA transporter 1 (Homo sapiens) (UniProt P30531); details: 1 uM
[3] = biological target: Sodium- and chloride-dependent GABA transporter 1 (Homo sapiens) (UniProt P30531); details: 100 nM
[4] = biological target: Sodium- and chloride-dependent GABA transporter 1 (Mus musculus) (UniProt P31648); test: Inhibition of NO711 binding to mouse GAT1 expressed in HEK293 cell membranes assessed as residual binding at 1 uM preincubated for 4 hrs followed by NO711 addition and measured after 40 mins by LC-ESI-MS/MS analysis relative to control
Summary of the method: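 Single hydrazones formed in situ in the presence of mouse GAT1 from one aldehyde (1.0 µM) and hydrazine (200 µM). Formation ran 4 h, then NO711 MS marker was added for 40 min. Specifically bound NO711 was freed from the target and quantified by LC-ESI-MS/MS. Results are % remaining specific binding, means±SD of four replicates.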

[5] = biological target: Sodium- and chloride-dependent GABA transporter 1 (Mus musculus) (UniProt P31648); test: Inhibition of mouse GAT1 expressed in HEK293 cells assessed as reduction in [3H]GABA uptake at 100 uM preincubated for 25 mins followed by [3H]GABA addition and measured after 4 mins by liquid scintillation counting method relative to control; assay type: cell-based
[6] = biological target: T1, GABA transporter 4 (Mus musculus) (UniProt P31650); test: Inhibition of mouse GAT4 expressed in HEK293 cells assessed as reduction in [3H]GABA uptake at 100 uM preincubated for 25 mins followed by [3H]GABA addition and measured after 4 mins by liquid scintillation counting method relative to control; assay type: cell-based
T1 sequence (whole entry): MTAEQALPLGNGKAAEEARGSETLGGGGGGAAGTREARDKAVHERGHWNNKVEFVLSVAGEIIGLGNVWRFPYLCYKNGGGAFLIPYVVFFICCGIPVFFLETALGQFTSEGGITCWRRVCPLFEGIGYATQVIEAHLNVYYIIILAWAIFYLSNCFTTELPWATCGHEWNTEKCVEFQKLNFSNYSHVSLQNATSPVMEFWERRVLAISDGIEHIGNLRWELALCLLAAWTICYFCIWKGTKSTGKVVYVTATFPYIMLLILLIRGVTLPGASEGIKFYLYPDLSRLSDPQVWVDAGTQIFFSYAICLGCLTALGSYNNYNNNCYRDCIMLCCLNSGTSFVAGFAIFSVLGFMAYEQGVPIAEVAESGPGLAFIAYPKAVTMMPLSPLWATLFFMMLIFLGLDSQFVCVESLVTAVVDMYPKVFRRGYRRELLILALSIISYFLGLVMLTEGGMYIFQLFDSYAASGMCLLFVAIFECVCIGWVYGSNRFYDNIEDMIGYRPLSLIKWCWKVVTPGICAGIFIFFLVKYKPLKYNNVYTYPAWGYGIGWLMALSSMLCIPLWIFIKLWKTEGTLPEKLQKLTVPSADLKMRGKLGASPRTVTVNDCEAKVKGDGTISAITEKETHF

[7] = biological target: Sodium- and chloride-dependent GABA transporter 1 (Homo sapiens) (UniProt P30531); test: (§1) Non-competitive inhibition of human GAT1 expressed in COS cells assessed as reduction in [2H6]GABA uptake by measuring [2H6]GABA Bmax at 1 uM preincubated for 25 mins followed by [2H6]GABA addition and measured after 4 mins […] (reference value: 79.5 +/- 5 pmol/mg); assay type: cell-based
[8] = biological target: Sodium- and chloride-dependent GABA transporter 1 (Homo sapiens) (UniProt P30531); test: as §1, with “at 10” for “at 1”; assay type: cell-based
[9] = system: Betaine/GABA transporter BGT1 (Mus musculus); test: Inhibition of mouse GAT2 expressed in HEK293 cells assessed as reduction in [3H]GABA uptake at 100 uM preincubated for 25 mins followed by [3H]GABA addition and measured after 10 mins by liquid scintillation counting method relative to control
[10] = system: Slc6a13 GABA transporter mGAT3 (Mus musculus); test: Inhibition of mouse GAT3 expressed in HEK293 cells assessed as reduction in [3H]GABA uptake at 100 uM preincubated for 25 mins followed by [3H]GABA addition and measured after 4 mins by liquid scintillation counting method relative to control

Sequence of Sodium- and chloride-dependent GABA transporter 1 (Homo sapiens) (P30531 whole entry, looked up): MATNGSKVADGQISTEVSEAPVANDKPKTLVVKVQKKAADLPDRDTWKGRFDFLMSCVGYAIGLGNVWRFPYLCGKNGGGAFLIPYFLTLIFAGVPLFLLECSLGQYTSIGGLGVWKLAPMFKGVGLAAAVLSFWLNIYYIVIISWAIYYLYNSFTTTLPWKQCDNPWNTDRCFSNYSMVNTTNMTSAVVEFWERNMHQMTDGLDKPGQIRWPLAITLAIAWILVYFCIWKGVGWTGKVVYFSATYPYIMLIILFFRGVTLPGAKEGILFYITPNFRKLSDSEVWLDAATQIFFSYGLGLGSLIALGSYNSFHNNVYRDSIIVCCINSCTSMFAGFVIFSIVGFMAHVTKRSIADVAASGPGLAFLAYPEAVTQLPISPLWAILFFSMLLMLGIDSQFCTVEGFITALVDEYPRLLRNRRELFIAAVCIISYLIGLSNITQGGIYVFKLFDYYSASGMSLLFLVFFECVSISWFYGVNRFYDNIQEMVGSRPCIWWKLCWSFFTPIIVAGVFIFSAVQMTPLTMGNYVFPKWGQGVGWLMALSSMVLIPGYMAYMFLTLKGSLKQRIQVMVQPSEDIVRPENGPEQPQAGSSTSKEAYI

inhibition [1] | Activity [4] [%] | Structure (SMILES) | further results
Active | 47 | O=C(O)[C@H]1CNC[C@@H](CCN/N=C/c2ccc(-c3ccc(C(F)(F)F)cc3Cl)o2)C1 (racemic) | 
Active | 41 | O=C(O)[C@H]1CNC[C@@H](CCN/N=C/c2ccc(-c3ccc(Cl)cc3Cl)o2)C1 (racemic) | 
Active | 32 | O=C(O)[C@H]1CNC[C@@H](CN/N=C/c2ccc(-c3cc(C(F)(F)F)cc(C(F)(F)F)c3)o2)C1 (racemic) | inhibition [5]: 50%; inhibition [6]: 79%; Bmax [7]: 57.1 pmol/mg; Bmax [8]: 38.9 pmol/mg; inhibition [9]: 84%; inhibition [10]: 65%
Active | 38 | O=C(O)[C@H]1CNC[C@@H](CN/N=C/c2ccc(-c3cc(C(F)(F)F)ccc3Cl)o2)C1 (racemic) | inhibition [6]: 57%; inhibition [9]: 91%; inhibition [10]: 57%
Active | 40 | O=C(O)[C@H]1CNC[C@@H](CN/N=C/c2ccc(-c3ccc(C(F)(F)F)cc3Cl)o2)C1 (racemic) | inhibition [6]: 53%; inhibition [9]: 65%; inhibition [10]: 59%
Active | 16 | O=C(O)[C@H]1CNC[C@@H](CN/N=C/c2ccc(-c3cccc4ccccc34)o2)C1 (racemic) | Bmax [7]: 48.4 pmol/mg; Bmax [8]: 28.3 pmol/mg; inhibition [9]: 64%
 | > 50 | O=C(O)[C@H]1CNC[C@H](CCN/N=C/c2ccc(-c3ccc(C(F)(F)F)cc3Cl)o2)C1 (racemic) | 
 | > 50 | O=C(O)[C@H]1CNC[C@H](CCN/N=C/c2ccc(-c3ccccc3OC(F)(F)F)o2)C1 (racemic) | 
 | > 50 | O=C(O)[C@H]1CNC[C@H](CN/N=C/c2ccc(-c3ccccc3OC(F)(F)F)o2)C1 (racemic) | 

Second part, the compound before the results:

Structure (SMILES) | inhibition [1] | Activity [4] [%] | further results
Cc1ccsc1C(=CCCN1CCC[C@@H](C(=O)O)C1)c1sccc1C | Active |  | Bmax [2]: 81 pmol/mg; Bmax [3]: 79.9 pmol/mg
O=C(O)C1=CCCN(CCON=C(c2ccccc2)c2ccccc2)C1 | Active |  | 
Cc1ccsc1-c1sc(/C=N/NCC[C@H]2CNC[C@H](C(=O)O)C2)cc1C (racemic) |  | > 50 | 
O=C(O)[C@H]1CNC[C@H](CCN/N=C/c2ccc(C#Cc3ccccc3)s2)C1 (racemic) |  | > 50 | 
O=C(O)[C@H]1CNC[C@H](CCN/N=C/c2ccccc2-n2cccc2)C1 (racemic) |  | > 50 | 
O=C(O)[C@H]1CNC[C@H](CCN/N=C/c2cccn2-c2ccc(C(F)(F)F)cc2)C1 (racemic) |  | > 50 | 
O=C(O)[C@H]1CNC[C@H](CCN/N=C/c2csc3ccccc23)C1 (racemic) |  | > 50 | 
O=C(O)[C@H]1CNC[C@H](CCN/N=C/c2sccc2-n2cccc2)C1 (racemic) |  | > 50 | 
O=C(O)[C@H]1CNC[C@H](CN/N=C/c2ccc(C#Cc3ccccc3)s2)C1 (racemic) |  | > 50 | 
O=C(O)[C@H]1CNC[C@H](CN/N=C/c2cccn2-c2ccc(C(F)(F)F)cc2)C1 (racemic) |  | > 50 | 
